What was measured:
Hepatocyte = test: Drug uptake in sandwich cultured Sprague-Dawley rat hepatocytes by LC-MS/MS analysis; type: ADME, cell-based
Method in brief: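 Hepatocytes came from male Sprague-Dawley rats by two-step collagenase perfusion (viability >90%). They were seeded at 5 × 10^5 cells/well on collagen, overlaid with Matrigel 0.25 mg/mL on day 2, and cultured 72 h. Cells were preincubated 10 min at 37°C in HBSS or Ca2+/Mg2+-free HBSS with 1 mmol/L EGTA. Substrate (0.5 or 1 μmol/L) was incubated 15 min. Cells were then rinsed ice-cold, lysed in Triton X-100, and analyzed by LC-MS/MS, normalized to BCA protein. n = 3.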

[1] = Unbound fraction in Sprague-Dawley rat plasma at 100 uM by equilibrium dialysis method
[2] = Drug uptake in iv dosed Sprague-Dawley rat liver after 5 hrs by LC-MS/MS analysis; type: ADME, organism-based; settings: read-out: Drug uptake
Method in brief: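 Rats (9 weeks old) were anesthetized with isoflurane, and the femoral vein and common bile duct were cannulated; animals were held in Bollman cages. Compound (1 mg/mL in saline, or in saline:dimethylacetamide 1:1) was infused IV at 0.2 mL/h to reach steady-state plasma levels. Livers were taken 5 h after infusion start, extracted with acetonitrile containing internal standard, and analyzed by LC-MS/MS. n = 5.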

[3] = In vivo apparent biliary clearance in iv dosed Sprague-Dawley rat by LC-MS/MS analysis; type: ADME, organism-based, Bile
[4] = In vivo intrinsic biliary clearance in iv dosed Sprague-Dawley rat by LC-MS/MS analysis; type: ADME, organism-based, Bile
[5] = Biliary excretion in rat; type: ADME; settings: bile, read-out: Drug excretion
[6] = Total clearance in rat; type: ADME, organism-based; settings: in vivo
[7] = Biliary excretion in Eisai hyperbilirubinemic mutant rat at 20 mg/kg, iv administered as single dose by HPLC analysis; type: ADME, organism-based; set-up: dose 20 mg/kg, route intravenous; settings: bile, read-out: Drug excretion
[8] = Total clearance in Eisai hyperbilirubinemic mutant rat at 20 mg/kg, iv administered as single dose by HPLC analysis; type: ADME, organism-based; set-up: dose 20 mg/kg, route intravenous; settings: in vivo

Row | SMILES | Drug uptake (Hepatocyte) [µmol/L] | fraction unbound at 100 µM [1] | concentration at 5 h [2] [µM] | CL(app) [3] [mL/h/kg] | CL [4] [mL/h/kg] | dose excreted [5] [%] | clearance [6] [mL/min/kg] | dose excreted [7] [%] | clearance [8] [mL/min/kg]
1 | CO[C@@]1(NC(=O)CSCC#N)C(=O)N2C(C(=O)O)=C(CSc3nnnn3C)CS[C@@H]21 [CEFMETAZOLE] | 11.4 | 0.738 | 5.1 | 373 | 214 |  |  |  | 
2 | CCN1CCN(C(=O)N[C@@H](C(=O)N[C@@H]2C(=O)N3C(C(=O)O)=C(CSc4nnnn4C)CS[C@H]23)c2ccc(O)cc2)C(=O)C1=O [CEFOPERAZONE] | 2.6 |  | 2.5 |  |  |  |  |  | 
3 | CCCc1nc(C(C)(C)O)c(C(=O)O)n1Cc1ccc(-c2ccccc2-c2nnn[nH]2)cc1 [OLMESARTAN] | 26 | 0.01 | 19.1 | 168 | 66.8 |  |  |  | 
4 | CCCCC(=O)N(Cc1ccc(-c2ccccc2-c2nnn[nH]2)cc1)[C@H](C(=O)O)C(C)C | 17.5 | 0.003 | 17.4 | 210 | 71.1 |  |  |  | 
5 | Cc1cc(O)c(C(=O)N[C@@H](C(=O)N[C@@H]2C(=O)N3C(C(=O)O)=C(CSc4nnnn4C)CS[C@H]23)c2ccc(O)cc2)cn1 [CEFPIRAMIDE] | 1 | 0.158 | 2.6 | 283 | 201.4 |  |  | 57.8 | 8.15

Now from value to compound:

Row | Drug uptake (Hepatocyte) [µmol/L] | fraction unbound at 100 µM [1] | concentration at 5 h [2] [µM] | CL(app) [3] [mL/h/kg] | CL [4] [mL/h/kg] | dose excreted [5] [%] | clearance [6] [mL/min/kg] | dose excreted [7] [%] | clearance [8] [mL/min/kg] | SMILES
6 | 1.9 | 0.705 | 1.9 | 1644 | 403.4 |  |  |  |  | CC[C@H](C)C(=O)O[C@H]1C[C@H](O)C=C2C=C[C@H](C)[C@H](CC[C@@H](O)C[C@@H](O)CC(=O)O)[C@H]21 [PRAVASTATIN]
7 | 3.3 | 0.747 | 6.9 | 318 | 27.5 | 13.2 | 40.1 |  |  | CC[C@@]1(O)C(=O)OCc2c1cc1n(c2=O)Cc2cc3c(CN(C)C)c(O)ccc3nc2-1 [TOPOTECAN]
8 | 11.8 | 0.035 | 7.1 | 1450 | 150.3 |  |  |  |  | CC(C)c1nc(N(C)S(C)(=O)=O)nc(-c2ccc(F)cc2)c1/C=C/[C@@H](O)C[C@@H](O)CC(=O)O [ROSUVASTATIN]

From ChEMBL document CHEMBL3525999, “In vivo biliary clearance should be predicted by intrinsic biliary clearance in sandwich-cultured hepatocytes” (Drug Metab Dispos, 2012)
